In ChEMBL document CHEMBL3992570, “Integrated Platform for Expedited Synthesis-Purification-Testing of Small Molecule Libraries” (ACS Med Chem Lett, 2017):

Legend:
Polycomb protein EED [1] = target: T1, Polycomb protein EED (Homo sapiens, UniProt O75530); assay: Inhibition of pyrrolidine inhibitor-based oregon-green probe binding to GST-tagged EED (unknown origin) after 1 hr by LanthaScreen TR-FRET assay
In short: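 Compounds were made, purified and tested conventionally as separate steps, under the same assay conditions as the integrated run. Compound in DMSO was added to assay buffer (0.5% DMSO final) and incubated 1 h at 25 °C. The TR-FRET signal was read on a plate reader, and activity was derived by curve fitting.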

Polycomb protein EED [2] = target: T1, Polycomb protein EED; assay: Inhibition of pyrrolidine inhibitor-based oregon-green probe binding to GST-tagged EED (unknown origin) after 1 hr by assay explorer integrated LanthaScreen TR-FRET assay
In short: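 On the integrated platform, HPLC fractions were quantified by charged aerosol detection (calibrated with ketoprofen) and dissolved in DMSO to 10 mM stocks. An 11-point, 3-fold serial dilution followed. 50 nL of each dilution was pin-transferred into 10 µL assay buffer (0.5% DMSO final) and incubated 1 h at 25 °C. TR-FRET was read on EnVision, and activity was obtained by curve fitting.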

T1 sequence (O75530 whole entry): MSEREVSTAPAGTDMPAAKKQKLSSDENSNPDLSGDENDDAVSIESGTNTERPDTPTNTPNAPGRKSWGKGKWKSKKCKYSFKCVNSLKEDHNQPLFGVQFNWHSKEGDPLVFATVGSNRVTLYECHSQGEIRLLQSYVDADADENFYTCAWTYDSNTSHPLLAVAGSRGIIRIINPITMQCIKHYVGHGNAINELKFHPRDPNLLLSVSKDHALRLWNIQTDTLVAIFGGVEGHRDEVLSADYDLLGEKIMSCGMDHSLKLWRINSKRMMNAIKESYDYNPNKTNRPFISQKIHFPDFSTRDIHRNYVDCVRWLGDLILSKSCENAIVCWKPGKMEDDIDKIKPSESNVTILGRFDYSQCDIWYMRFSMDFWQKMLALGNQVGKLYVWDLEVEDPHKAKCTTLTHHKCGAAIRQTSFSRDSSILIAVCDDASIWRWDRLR

SMILES | IC50 (Polycomb protein EED [1]) [nM] | IC50 (Polycomb protein EED [2]) [nM]
CC(=O)NC1CCN(c2ccc([C@H]3CN(Cc4c(C)cccc4F)C[C@@H]3N(C)C)cc2)CC1 | 160 | 40
Cc1cccc(F)c1CN1C[C@H](c2ccc(N3CCn4ccnc4C3)cc2)[C@@H](N(C)C)C1 | 100 | 70
Cc1cc([C@H]2CN(Cc3c(C)cccc3F)C[C@@H]2N(C)C)ccc1C(=O)Nc1cccnc1 | 100 | 80
Cc1ccc(N2CCN(c3ccc([C@H]4CN(Cc5c(C)cccc5F)C[C@@H]4N(C)C)cc3)CC2)cc1 | 220 | 150
Cc1cccc(F)c1CN1C[C@H](c2ccc(N3CCN(c4ccccc4)CC3)cc2)[C@@H](N(C)C)C1 | 90 | 50
Cc1cccc(F)c1CN1C[C@H](c2ccc(N3CCC(N(C)C)CC3)cc2)[C@@H](N(C)C)C1 | 100 | 40
Cc1cccc(F)c1CN1C[C@H](c2ccc(N3CCN(c4ccccc4S(C)(=O)=O)CC3)cc2)[C@@H](N(C)C)C1 | 190 | 70
Cc1cc([C@H]2CN(Cc3c(C)cccc3F)C[C@@H]2N(C)C)ccc1C(=O)NCc1ccncc1 | 110 | 70
Cc1cccc(F)c1CN1C[C@H](c2ccc(N3CCN(c4ccncc4)CC3)cc2)[C@@H](N(C)C)C1 | 10 | 10
Cc1cc([C@H]2CN(Cc3c(C)cccc3F)C[C@@H]2N(C)C)ccc1C(=O)NCc1ccccn1 | 80 | 70
Cc1cc([C@H]2CN(Cc3c(C)cccc3F)C[C@@H]2N(C)C)ccc1C(=O)N(C)C | 180 | 110
Cc1cc([C@H]2CN(Cc3c(C)cccc3F)C[C@@H]2N(C)C)ccc1C(=O)N1CCN(CCO)CC1 | 380 | 270
Cc1ccc(S(=O)(=O)N2CCN(c3ccc([C@H]4CN(Cc5c(C)cccc5F)C[C@@H]4N(C)C)cc3)CC2)cc1 | 80 | 50
Cc1cccc(F)c1CN1C[C@H](c2ccc(N3CCN(S(=O)(=O)c4cccc(F)c4)CC3)cc2)[C@@H](N(C)C)C1 | 50 | 40
CC(=O)N[C@H]1CCN(c2ccc([C@H]3CN(Cc4c(C)cccc4F)C[C@@H]3N(C)C)cc2)C1 | 240 | 90
CC(=O)N[C@@H]1CCN(c2ccc([C@H]3CN(Cc4c(C)cccc4F)C[C@@H]3N(C)C)cc2)C1 | – | 160
CCN(CC)C(=O)c1ccc([C@H]2CN(Cc3c(C)cccc3F)C[C@@H]2N(C)C)cc1C | 250 | 100
Cc1cccc(F)c1CN1C[C@H](c2ccc(N3CCC(N4CCOCC4)CC3)cc2)[C@@H](N(C)C)C1 | 60 | 40
Cc1cccc(F)c1CN1C[C@H](c2ccc(N3CCC(C#N)CC3)cc2)[C@@H](N(C)C)C1 | 140 | 70
Cc1cccc(F)c1CN1C[C@H](c2ccc(N3CCC(C)CC3)cc2)[C@@H](N(C)C)C1 | 140 | 40
Cc1cccc(F)c1CN1C[C@H](c2ccc(N(C)C3CCN(C)CC3)cc2)[C@@H](N(C)C)C1 | 350 | 90
Cc1cc([C@H]2CN(Cc3c(C)cccc3F)C[C@@H]2N(C)C)ccc1C(=O)NCCN(C)C | 150 | 80
Cc1cccc(F)c1CN1C[C@H](c2ccc(N3CCN(c4nccs4)CC3)cc2)[C@@H](N(C)C)C1 | 40 | 30
Cc1cc([C@H]2CN(Cc3c(C)cccc3F)C[C@@H]2N(C)C)ccc1C(=O)N1CCN(C)CC1 | 480 | 260
